Calls of active or inactive are those of the source.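 Rule for the calls: active = EC50 for reversing nicotinamide-shortened yeast lifespan at or below a set limit; inactive = EC50 above that limit.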
System: S. cerevisiae DeaD BB579, nicotinamide rescue growth, OD615 48 h
Test: rescue of nicotinamide-suppressed growth of yeast BB579, dose response, yeast lifespan extension project, S. cerevisiae (AID 809)
How it was run: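 System – S. cerevisiae DeaD strain BB579 · Buffer or medium – CSMM-D glucose restrictive medium · Times – culture pre-incubation 4 h, then compound exposure 48 h, both 30 °C · Signal – OD615 absorbance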

O=c1[nH]c2ccccc2nc1C(Cl)c1ccccc1 (stereo unspecified)
EC50: 9.79 µM

CC1(C)CC2c3cccc(C(=O)O)c3C(=O)N2c2c1ccc1ccccc21 (stereo unspecified)
EC50: 2.84 µM

COc1ccc(/C=C/C(=O)C2C(=O)C=C(C)OC2=O)cc1O (stereo unspecified)
EC50: 7.47 µM

COCCN(CCOC)S(=O)(=O)c1ccc(C(=O)Nc2sc3c(c2C(N)=O)CCCCC3)cc1
EC50: > 10 µM (inactive)

Cc1nc2ccccc2n1-c1ccccc1
EC50: > 10 µM (inactive)

CN(C)C=C1C(=O)N(C2CCCCC2)C(=O)N(C2CCCCC2)C1=O
EC50: 6.96 µM

O=C1/C(=C/c2cccnc2)CCC/C1=C\c1cccnc1
EC50: 7.04 µM

CCOC(=O)C1C(c2cccs2)NC(=O)N(C)C1(O)C(F)(F)F (stereo unspecified)
EC50: > 10 µM (inactive)

ClC(Cl)(c1nnnn1-c1ccccc1)c1nnnn1-c1ccccc1
EC50: > 10 µM (inactive)

Oc1ccc(NCc2ccccc2OCc2ccccc2F)cc1
EC50: > 10 µM (inactive)

CCOC(=O)c1c(NC(=O)C2C3C=CC(C3)C2C(=O)O)sc2c1CCC(CC)C2 (stereo unspecified)
EC50: > 10 µM (inactive)

Cc1ccc(N(C)C(=O)Oc2ccc(C(=O)c3ccc(Cl)cc3)cc2)cc1
EC50: > 10 µM (inactive)

Cc1ccsc1C(=O)Nc1nnc(-c2ccco2)o1
EC50: 9.27 µM

CCCCCCCC(=O)N/N=C(/C)c1c(O)cc(C)oc1=O
EC50: > 10 µM (inactive)

c1cncc(-c2nn[nH]n2)c1
EC50: > 10 µM (inactive)

COC(=O)C1=C(C(=O)OC)C(c2ccccc2O)c2sc(=O)[nH]c2S1 (stereo unspecified)
EC50: 5.38 µM

CC1=NN(c2ccc(C(F)(F)F)cn2)C(=O)C1
EC50: > 10 µM (inactive)

CSC1=NSC2=NC(=O)/C(=C\c3cccs3)C(=N)N12
EC50: 3.28 µM

CCOC(=O)C(=Cc1ccc(F)cc1)C(=O)OCC
EC50: 6.7 µM

CCOc1ccc(C(=O)C(CN2CCOCC2)c2ccccc2)cc1 (stereo unspecified)
EC50: 7.92 µM

O=c1c2ccccc2sn1-c1ccccc1
EC50: > 10 µM (inactive)

O=C1c2ccccc2C(=O)N1c1ncc(Cc2ccc(Cl)cc2)s1
EC50: > 10 µM (inactive)

CC1CCCCN1C(=S)Nc1ccc2nc3n(c(=O)c2c1)CCCCC3 (stereo unspecified)
EC50: 8.72 µM

N#C/C(=C\c1ccccc1)C(=O)N(c1ccccn1)C1CCCCC1
EC50: 6.66 µM

C/C(=N\NC(=O)c1cccc(Cl)c1)C1C(=O)c2ccccc2C1=O
EC50: > 10 µM (inactive)

COc1ccc(-c2cc(C(F)(F)F)nc(S(C)(=O)=O)n2)cc1OC
EC50: 8.76 µM

CCc1nnc(NC(=O)c2cccc(S(=O)(=O)N(C)c3ccccc3)c2)s1
EC50: > 10 µM (inactive)

CCC1CCCCN1S(=O)(=O)c1ccc(S(=O)(=O)N(Cc2cccs2)C2CC2)cc1 (stereo unspecified)
EC50: > 10 µM (inactive)

CCOC(=O)Cc1csc(NC(=O)c2c(O)c3ccccc3n(CC(C)C)c2=O)n1
EC50: 9.63 µM

COc1ccc2c3c(cccc13)C(=O)N(O)C2=O
EC50: 2.08 µM

CC(C)c1nnc(NC(=O)c2c(O)c3cccc4c3n(c2=O)CCC4)s1
EC50: 4.31 µM

CCCC(=Nc1ccccc1OC)C1=C(O)CC(c2ccccc2)CC1=O (stereo unspecified)
EC50: 3.21 µM

CC[n+]1c(/C=C2\C=C(C)CC(C)(C)C2)sc2ccccc21
EC50: > 10 µM (inactive)

O=C1c2ccccc2C(=O)N1Cc1nc2ccccc2c(=O)n1-c1ccc(Br)cn1
EC50: 1.67 µM

COc1ccc(/C=N/NC(=O)c2csc(-n3nc(C)cc3C(F)(F)F)n2)cc1
EC50: > 10 µM (inactive)

CN1CCC2(CC1)C(C#N)=C(N)NC(S)=C2C#N
EC50: > 10 µM (inactive)

Oc1ccc2ccccc2c1/C=N/c1nccs1
EC50: 6.59 µM

O=C1C=CCC(/C=C/c2ccccc2)O1 (stereo unspecified)
EC50: > 10 µM (inactive)

O=C1c2ccccc2NC(c2ccc(Cl)cc2Cl)N1O (stereo unspecified)
EC50: 6.33 µM

Cn1c(=O)c2c(nc(Br)n2Cc2ccc3ccccc3c2)n(C)c1=O
EC50: > 10 µM (inactive)

N#Cc1c(-c2ccccc2)c(-c2ccccc2)nn(CC(=O)NNC(=O)Nc2ccccc2)c1=O
EC50: > 10 µM (inactive)

CC(C)n1c(-c2ccccc2F)n[nH]c1=S
EC50: > 10 µM (inactive)

O=C(CS(=O)c1ccc(C(F)(F)F)cc1[N+](=O)[O-])Oc1ccccc1 (stereo unspecified)
EC50: 5.19 µM

CC(C)C(OC(=O)CN1C(=O)COc2ccccc21)C(=O)NC1CCCC1 (stereo unspecified)
EC50: > 10 µM (inactive)

COc1ccc(C(=O)C(CN2CCOCC2)c2ccccc2)cc1 (stereo unspecified)
EC50: 7.11 µM

COc1ccc(OC)c(C2C(C(C)=O)=C(O)C(=O)N2Cc2cccnc2)c1 (stereo unspecified)
EC50: > 10 µM (inactive)

COc1ccc(C(=O)On2c(-c3ccc(Br)cc3)nc3ccccc3c2=O)cc1
EC50: 3.02 µM

COCCOC(=O)/C(=C/c1ccc(OC(=O)c2ccccc2)cc1)C(C)=O
EC50: 4.96 µM

O=[N+]([O-])c1cc2oc3c(c2c(C=NCc2ccccc2)c1O)CCCC3
EC50: 2.55 µM

COc1cc(Br)cc(-c2nc3c(c(=O)[nH]c(=O)n3Cc3ccccc3)n2C)c1O
EC50: > 10 µM (inactive)

CCSc1nnc(NC(=O)CSc2nc(C)cc(C)n2)s1
EC50: > 10 µM (inactive)

CC(=O)Oc1c(C(=O)c2nnc(C)o2)c(=O)n(C)c2ccccc12
EC50: > 10 µM (inactive)

O=C(N/N=C/c1cccc(F)c1)c1c(O)c2ccccc2[nH]c1=O
EC50: 3.21 µM

COc1ccccc1C(=O)Oc1cc(N)n(S(=O)(=O)c2ccc(C)cc2)n1
EC50: > 10 µM (inactive)

CCCC(=Nc1ccccc1)C1=C(O)C(C(=O)OC)C(C)(C)CC1=O (stereo unspecified)
EC50: 5.99 µM

O=C(c1ccccc1)C(CN1CCCC1)c1ccccc1 (stereo unspecified)
EC50: 9.14 µM

C=C(C(=O)c1ccccc1)C(C)CC(=O)c1ccccc1 (stereo unspecified)
EC50: 6.42 µM

COc1ccc(CNC(=O)c2c(O)c3cccc4c3n(c2=O)CCC4)cc1
EC50: > 10 µM (inactive)

O=C(/C=C(\O)c1ccc(Cl)cc1)C(=O)NNC(=O)C(O)(c1ccccc1)c1ccccc1
EC50: 2.75 µM

CN(Cc1c(O)ccc2c1oc(=O)c1ccccc12)C1CCCCC1
EC50: > 10 µM (inactive)

O=C(NCc1ccco1)c1c(O)c2cccc3c2n(c1=O)CCC3
EC50: 5.98 µM

CC1=C(C#N)C2C(/C1=N/O)C2(C)C (stereo unspecified)
EC50: > 10 µM (inactive)

Cc1cc(C=C2C(=O)N(C)C(=S)N(C)C2=O)c(C)n1-c1cccnc1
EC50: > 10 µM (inactive)

Cc1cccc(NC(=O)c2c(O)c3cccc4c3n(c2=O)CCC4)n1
EC50: 6.87 µM

COc1ccc(-c2noc(CSc3nnc(-c4ccncc4)n3-c3ccc(F)cc3)n2)cc1OC
EC50: > 10 µM (inactive)

O=C1Nc2ccccc2C12OCC1(CO2)COC2(OC1)C(=O)Nc1ccccc12 (stereo unspecified)
EC50: > 10 µM (inactive)

CC(=O)c1c(C)[nH]c(C(=O)OC2CCCCC2=O)c1C (stereo unspecified)
EC50: > 10 µM (inactive)

c1ccc(-c2cc(N3CCOCC3)nc3ccccc23)cc1
EC50: > 10 µM (inactive)

Cc1ccnc(N=Cc2c(O)ccc3oc4c(c23)CCCC4)c1
EC50: 8.47 µM

COC(=O)C1=C(C(=O)OC)SC(=C2C(=S)C(C)(C)N(C(=O)C(C)C)c3ccccc32)S1
EC50: > 10 µM (inactive)

Cc1ccc(S(=O)(=O)N[C@@H](Cc2ccccc2)C(=O)CCl)cc1
EC50: 5.97 µM

Nc1sc(-c2ccccc2)cc1C(=O)O
EC50: > 10 µM (inactive)

COc1ccc(CNC(=O)C2CCN(c3nc(OC)nc(OC)n3)CC2)cc1
EC50: > 10 µM (inactive)

C=C(C(=O)c1ccccc1)C(C)C(=C)C(=O)c1ccccc1
EC50: 4.62 µM

O=C(NCc1cccnc1)c1ccc(S(=O)(=O)N2CCCCC2)cc1
EC50: > 10 µM (inactive)

Cc1ccc(CNc2nc3ccccc3s2)s1
EC50: > 10 µM (inactive)

O=c1cc(O)c2c(=O)n(-c3ccccc3)c3c(c2o1)CCCCCC3
EC50: > 10 µM (inactive)

O=C(Nc1nccs1)c1ccc2c(=O)n3c(nc2c1)CCCCC3
EC50: 7.75 µM

COC(=O)c1sc(S(=O)(=O)Nc2ccc(Br)cc2)c(C(=O)OC)c1C
EC50: > 10 µM (inactive)

Cc1cccc(OC(=O)n2c(=S)oc3cc(Cl)ccc32)c1
EC50: 5.42 µM

CCOC(=O)c1[nH]nc(C(=O)c2ccc(Br)cc2)c1O
EC50: 5.89 µM

COc1ccc(OC)c(NC(=S)N2CCN(C/C=C/c3ccccc3)CC2)c1
EC50: > 10 µM (inactive)

CCc1[nH]nc2c1C(c1ccc(Br)s1)C(C#N)=C(N)O2 (stereo unspecified)
EC50: 9.31 µM

C=C(C)CN(CC)C(=O)COc1ccc(S(=O)(=O)Nc2ccc(OC)cc2)cc1
EC50: > 10 µM (inactive)

CC(=O)C(C(C)=O)c1c(Cl)c(O)c(O)c2c(C(=O)c3ccccc3)coc12
EC50: > 10 µM (inactive)

CCOC(=O)C1CCN(C(c2cc3ccc(C)c(C)c3[nH]c2=O)c2nnnn2C2CCCCC2)CC1 (stereo unspecified)
EC50: > 10 µM (inactive)

Cc1ccnc(SCc2cc(=O)c(OC(=O)c3ccco3)co2)n1
EC50: 8.45 µM

COC(=O)/C(=C/c1cn(C)c2ccccc12)[N+](=O)[O-]
EC50: 2.24 µM

O=c1cc(-c2c(F)c(F)c(F)c(F)c2F)oc2c(F)c(F)c(F)c(F)c12
EC50: 5.65 µM

O=[N+]([O-])c1cc(S(=O)(=O)N2CCCCCC2)ccc1F
EC50: 5.18 µM

CC(C)CN=C(NS(=O)(=O)c1ccccc1)C(Cl)(Cl)Cl
EC50: 3.99 µM

Cc1cc(C)n2cc(CSc3nnc(N)s3)nc2n1
EC50: > 10 µM (inactive)

CCCn1c(SCC(=O)c2ccc3c(c2)NC(=O)CO3)nc2ccccc21
EC50: > 10 µM (inactive)

CCSc1nnc(NC(=O)C2(C)Cc3ccccc3C(=O)O2)s1 (stereo unspecified)
EC50: 6.52 µM

C=CCn1c(C)cc(C(=O)CSc2nc3ccccc3c(=O)[nH]2)c1C
EC50: > 10 µM (inactive)

CCOC(=O)c1ccccc1N1C(=O)CSC1=S
EC50: > 10 µM (inactive)

CC(C)c1ccc2occ(-c3nn[nH]n3)c(=O)c2c1
EC50: 6.44 µM

CC1CC(C)CN(S(=O)(=O)c2cccc(C(=O)N3C(=O)c4cccc(N)c4C3=O)c2)C1 (stereo unspecified)
EC50: 4.71 µM

Cc1ccnc(-n2c(C)cc(/C=C3\C(=O)NC(=S)N(C)C3=O)c2C)c1
EC50: > 10 µM (inactive)

O=C1CC(c2ccccc2)CC(O)=C1C=NCCN1CCN(C(=O)Cc2ccccc2)CC1 (stereo unspecified)
EC50: 6.72 µM

CN(C)c1ccc(S(=O)(=O)c2ccc(Cl)cc2)cc1
EC50: > 10 µM (inactive)

Cc1ccc2nc(-c3ccc(NC(=O)CSc4ccccc4)cc3)[nH]c2c1
EC50: > 10 µM (inactive)

CCCC(=Nc1ccc(N)cc1)C1=C(O)C(C(=O)OC)C(C)(C)CC1=O (stereo unspecified)
EC50: 8.85 µM

C=C(CC)C(=O)c1ccc(OCC(=O)O)c(Cl)c1Cl
EC50: 7.07 µM

CCOC(=O)c1c(C)oc2c1c(C(c1cccnc1)N1CCCCC1)c(O)c1ccccc12 (stereo unspecified)
EC50: > 10 µM (inactive)

COCCCN(C(=S)Nc1cc(Cl)cc(Cl)c1)C(C)c1ccncc1 (stereo unspecified)
EC50: > 10 µM (inactive)
